hDAT+cocaine = changed human dopamine transporter uptake under cocaine IC80; LLC-PK1 hDAT cells, [14C]-dopamine uptake with cocaine IC80; actives deviate in either direction; B-score at 10 µM; 110,000 compounds, 1.3% hits;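 active = Z score or B-score, a plate-position-corrected score, falls beyond the plate's 99.7% confidence bounds, in either direction; inactive = both scores lie inside the 99.7% bounds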;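 also: scored against the spread of the other compound wells on the same plate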
Target sequence (Q01959 whole entry, looked up): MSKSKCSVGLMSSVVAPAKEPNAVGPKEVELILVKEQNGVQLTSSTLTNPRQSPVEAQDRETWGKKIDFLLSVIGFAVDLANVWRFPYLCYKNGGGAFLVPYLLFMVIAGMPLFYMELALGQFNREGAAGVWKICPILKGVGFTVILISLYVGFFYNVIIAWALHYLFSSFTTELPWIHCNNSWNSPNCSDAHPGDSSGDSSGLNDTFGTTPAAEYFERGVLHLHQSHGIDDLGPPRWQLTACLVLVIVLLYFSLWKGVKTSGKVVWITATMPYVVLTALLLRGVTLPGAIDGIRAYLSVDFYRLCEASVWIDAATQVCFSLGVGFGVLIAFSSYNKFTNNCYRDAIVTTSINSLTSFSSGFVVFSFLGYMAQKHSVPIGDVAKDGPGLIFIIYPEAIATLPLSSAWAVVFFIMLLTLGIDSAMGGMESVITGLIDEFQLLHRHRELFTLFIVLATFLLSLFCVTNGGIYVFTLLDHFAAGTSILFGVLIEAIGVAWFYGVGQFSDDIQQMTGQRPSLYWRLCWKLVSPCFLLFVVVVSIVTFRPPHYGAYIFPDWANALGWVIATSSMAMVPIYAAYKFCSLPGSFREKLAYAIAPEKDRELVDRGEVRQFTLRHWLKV
PostGolgi ctrl = growth of the yeast control strain, post-Golgi counter-screen | efflux-deficient yeast background strain, growth absorbance A615, 16 h | inhibition, % at 10 µM | 98,000 compounds, 5% hits
Ecoli tolC = E. coli tolC mutant growth inhibition | growth inhibition, % at 10 µM (by protocol) | E. coli BW25113 tolC mutant growth, OD615 | 65,000 compounds, 2.2% hits;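 active = growth inhibition at or above a cutoff equal to the mean over every tested compound plus 3 SD, cut at about 60% in these data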;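 also: growth measured after 20 h incubation at 37 °C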
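Assay system: tolC-deleted E. coli BW25113. Medium: kanamycin-containing LB broth (50 µg/mL). Dosing: 10 µM final, single dose. Timing: bacterial growth with compound for 20 h at 37 °C. Detection: A615 absorbance measurement. Read-out basis: growth inhibition in percent.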
E coli WT exp = blocks growth of wild type E. coli BW25113. OD600 absorbance. 98,000 compounds, 0.15% hits. AID 710. growth inhibition, % at 100 µM;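 active = growth inhibition above about 50% at one test dose, limit read from the data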;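 also: growth measured after 20 h incubation at 37 °C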
D1 allo mod = allosteric modulators of human D1 dopamine receptor | B-score at 10 µM | 58,000 compounds, 5.9% hits | AID 641 | HEK293 D1, CRE-luciferase, dopamine EC30 potentiation; actives deviate in either direction | P21728;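 active = luminescence count or its row- and column-corrected plate score outside the 99.7% band of the plate's sample wells, on either side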
PostGolgi yeast = growth inhibition of a yeast mutant, post-Golgi transport screen. post-Golgi transport phenotypic cell assay. inhibition, % at 10 µM. 98,000 compounds, 0.9% hits. AID 739;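 also: yeast cells grown in 1536-well plates; yeast grown about 18 h at 30C before absorbance read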
* hit, by the source's call. An excerpt weighted towards active compounds, which were near 9.3% of everything screened. Rule as the data show it, unless noted: active = inhibition above about 30%; inactive = the rest.

For COc1ccc(-c2nnn(CCc3nn[nH]n3)n2)cc1 the results were hDAT+cocaine -1.8.
CC(=O)N(Cc1cc2ccc(C)c(C)c2n2nnnc12)C1CCCC1 was read as Ecoli tolC -3 and D1 allo mod 0.58.
COCc1cc(C)nc2sc3c(=O)oc(C)nc3c12 was read as PostGolgi ctrl -2, Ecoli tolC 66*, E coli WT exp 4, D1 allo mod 0.5 and PostGolgi yeast 21.
For COc1cc([N+](=O)[O-])cc(CN2CCCCC2)c1O the results were hDAT+cocaine -1.2*, PostGolgi ctrl 19, E coli WT exp 2 and PostGolgi yeast -2.
For CCC(C)(C)n1nnnc1C(C(C)C)N1CCSCC1 (stereo not drawn) the results were hDAT+cocaine 0.23, PostGolgi ctrl 7, Ecoli tolC -3, E coli WT exp -6, D1 allo mod -1.3 and PostGolgi yeast 4.
Screening CC1(OC(=O)c2ccc(Cl)nc2)C(=O)C=C2C=C(c3ccc(C#N)cc3)OC=C2C1=O (stereo not drawn) returned hDAT+cocaine -0.013.
`CCCCOc1ccc(C(=O)Nc2ccc(N3CCN(C)CC3)cc2)cc1` gave hDAT+cocaine -0.25, PostGolgi ctrl 9, Ecoli tolC 15, E coli WT exp 7, D1 allo mod -3.2* and PostGolgi yeast -3.
For O=C(COc1ccccc1Cl)Nc1ccc(Cl)cn1 the results were hDAT+cocaine 0.11, PostGolgi ctrl 8, Ecoli tolC 7, E coli WT exp -17, D1 allo mod -1.5 and PostGolgi yeast 12.
`O=C(CN1C(=O)NC2(CCCc3ccccc32)C1=O)N1CCN(C(=O)c2ccco2)CC1` (stereo not drawn) gave hDAT+cocaine 0.00084, PostGolgi ctrl -6, Ecoli tolC -20, E coli WT exp 8, D1 allo mod 0.037 and PostGolgi yeast -2.
CC(C)N1C2OC(C3OC4C(O3)N(C(C)C)S(=O)(=O)N4C(C)C)OC2N(C(C)C)S1(=O)=O (stereo not drawn) was read as hDAT+cocaine 0.53, PostGolgi ctrl 96*, E coli WT exp -6 and PostGolgi yeast 104*.
Cc1nc(-c2ccccc2)sc1C1(C)CC(c2ccc(OC(F)(F)F)cc2)=NO1 (stereo not drawn) was read as hDAT+cocaine 0.43.
O=C(Nc1ccc(CN2CCOCC2)cc1)c1ccc(-c2ccc(Br)cc2)o1 was read as hDAT+cocaine 1.7, PostGolgi ctrl 60*, Ecoli tolC 100*, E coli WT exp -14, D1 allo mod -1.4 and PostGolgi yeast 0.
Screening CSc1ccccc1NC(=O)Nc1cccc(Cl)c1Cl returned hDAT+cocaine -1.1, PostGolgi ctrl 2, E coli WT exp -14 and PostGolgi yeast -6.
CCc1cc2cccc(C)c2nc1SCC(=O)NNC(=O)c1ccco1 was read as hDAT+cocaine -0.83, PostGolgi ctrl 38*, E coli WT exp 0 and PostGolgi yeast -5.
Screening COC(=O)c1ccc(NC(=O)CSc2nnc(CNc3ccc(F)cc3)n2C)cc1 returned hDAT+cocaine 0.12, PostGolgi ctrl 11, Ecoli tolC 9, E coli WT exp -2, D1 allo mod 0.13 and PostGolgi yeast 5.
COc1ccccc1CNC(=O)C1CCCN1S(=O)(=O)c1cccc2cccnc12 (stereo not drawn) was read as hDAT+cocaine 1.1, PostGolgi ctrl 5, Ecoli tolC -4, E coli WT exp 1, D1 allo mod 0.59 and PostGolgi yeast 0.
Screening COc1nc(N2CCCC2)nc(-n2cc(-c3ccccc3)nn2)n1 returned Ecoli tolC -13 and D1 allo mod -0.035.
`Cc1cc(C)n(-c2nc(Nc3ccccc3C)nc(-n3nc(C)cc3C)n2)n1` gave hDAT+cocaine 0.022, PostGolgi ctrl 53*, E coli WT exp -8 and PostGolgi yeast 8.
For O=C(Nc1ccccc1-c1ccccc1)c1ccc(NC(=O)c2ccco2)cc1 the results were hDAT+cocaine -0.51, PostGolgi ctrl 16, E coli WT exp -13 and PostGolgi yeast 2.
`CCn1c(-c2c[nH]c3ccccc23)n[nH]c1=S` gave hDAT+cocaine 0.22, PostGolgi ctrl 0, Ecoli tolC -2, E coli WT exp 6, D1 allo mod 0.52 and PostGolgi yeast 40*.
`Cc1cc(N2CCN(c3ccccc3)CC2)nc(-n2nc(C)cc2C)n1` gave hDAT+cocaine 0.37, PostGolgi ctrl 9, Ecoli tolC 71*, E coli WT exp 5, D1 allo mod -2.6 and PostGolgi yeast 6.
`COc1cccc2oc(-c3ccco3)cc(=O)c12` gave hDAT+cocaine -0.13.
`COC(=O)CCCC(=O)Nc1c(F)c(F)c(F)c(F)c1F` gave hDAT+cocaine 0.47, PostGolgi ctrl 1, Ecoli tolC -7, E coli WT exp 3, D1 allo mod 0.0065 and PostGolgi yeast -1.
For COc1ccc(C2=NOC(C)(c3nnc(-c4ccccc4)o3)C2)cc1 (stereo not drawn) the results were hDAT+cocaine 0.065.
`O=C(NCc1nc2ccccc2[nH]1)C1=C[C@@H](c2ccccc2)C[C@@H](OCCCCO)O1` gave hDAT+cocaine 3.2*.
For Cc1ccc(N(C(=O)Nc2ccccc2)C2=NCC(C)S2)cc1 (stereo not drawn) the results were hDAT+cocaine 0.028, PostGolgi ctrl 6, Ecoli tolC 56, E coli WT exp 7, D1 allo mod -0.84 and PostGolgi yeast -3.
CCO[C@H]1OC(C(=O)N2CCN(C)CC2)=C[C@@H](C2CC2)[C@@H]1CCCO was read as hDAT+cocaine -0.99.
`Cc1ccc(C(C)C)c(OCC(O)CN2CC(C)OC(C)C2)c1` (stereo not drawn) gave hDAT+cocaine -0.016, PostGolgi ctrl 9, Ecoli tolC -3, E coli WT exp 0, D1 allo mod -3.5* and PostGolgi yeast 6.
Screening CCOC(=O)C(CO)(NC(C)=O)C(=O)OCC returned hDAT+cocaine 0.32, PostGolgi ctrl -1, Ecoli tolC -16, E coli WT exp 4, D1 allo mod 0.16 and PostGolgi yeast 7.
Screening Cc1ccnc(N2CCC(C(=O)Nc3cccc(C(F)(F)F)c3)CC2)n1 returned hDAT+cocaine 2.2, PostGolgi ctrl 8, Ecoli tolC 65*, E coli WT exp 0 and PostGolgi yeast 1.
`O=C(NCc1ccc2c(c1)OCO2)c1ccc(CN2CCOCC2)cc1` gave hDAT+cocaine -0.51, PostGolgi ctrl 33*, Ecoli tolC -12, E coli WT exp 6, D1 allo mod 0.5 and PostGolgi yeast 4.
For CC1CCCCC1NC(=O)c1ccc(N2CCCC2=O)cc1 (stereo not drawn) the results were hDAT+cocaine 0.75, PostGolgi ctrl 33*, Ecoli tolC -6, E coli WT exp 2, D1 allo mod 0.44 and PostGolgi yeast -17.

Source: PubChem BioAssay (several laboratories)
